Legend:
Trypanosoma cruzi [1] = experiment: Antitrypanosomal activity against Trypanosoma cruzi Sylvio X-10 amastigotes infected in African green monkey Vero cells assessed as eradication of amastigotes after 5 days by Giemsa staining-based assay; format: functional, organism-based; conditions: Sylvio X-10, Vero, 120 h
Summary of the method: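 VERO cells in RPMI 1640 with 10% hiFCS were allowed to adhere for 24 h at 37 °C in 5% CO₂, then infected with tissue-derived trypomastigotes at 10:1. Free parasites were washed off after 24 h, and cultures were treated at five compound doses (text gives 72 h / 5 days). Cultures were methanol-fixed and Giemsa-stained, and infected cells were counted among 300. Quadruplicates were run in three independent experiments. IC50/IC90 were obtained by sigmoidal regression.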

Salmonella typhimurium [2] = experiment: Mutagenic activity in Salmonella typhimurium TA98 at 3 to 250 ug/plate by Ames test in presence of mouse liver S9 fraction; format: toxicity, organism-based; conditions: salmonella enterica subsp. enterica serovar typhimurium
Summary of the method: (§1)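 Ames plate-incorporation assay with S. typhimurium TA98 in Vogel-Bonner E minimal glucose agar. Toxicity toward the bacteria was checked first. DMSO solutions were run in triplicate at five consecutive third-dilutions, starting at the highest non-toxic dose. Positive controls were 4-nitro-o-phenylenediamine (20.0 μg/plate) and 2-aminofluorene (10.0 μg/plate); DMSO was the negative control. Revertants were counted manually. A compound was called mutagenic when revertants were at least twice the negative control at two or more consecutive doses.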

[3] = Selectivity index, ratio of IC50 for African green monkey Vero cells to IC50 for Trypanosoma cruzi Sylvio X-10 amastigotes; format: toxicity, cell-based; conditions: read-out: Ratio IC50
Summary of the method: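 VERO cytotoxicity: cells exposed 48 h at 37 °C, 5% CO2 to serial dilutions from a maximum of 2000 μM (DMSO stocks; DMSO <0.1% control); growth inhibition read by MTT at 570 nm. Amastigote IC50: Sylvio X-10-infected VERO cells, five doses, infected cells counted among 300 (Giemsa), quadruplicate, three experiments, sigmoidal fit. SI = IC50 VERO / IC50 amastigote.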

Salmonella typhimurium [4] = experiment: Mutagenic activity in Salmonella typhimurium TA98 at 3 to 250 ug/plate by Ames test; format: toxicity, organism-based; conditions: salmonella enterica subsp. enterica serovar typhimurium; summary of the method: as §1
Trypanosoma cruzi [5] = experiment: Antitrypanosomal activity against Trypanosoma cruzi Tulahuen 2 epimastigotes assessed as growth inhibition after 5 days; format: functional, organism-based; conditions: Trypanosoma cruzi, Tulahuen 2, 120 h
Summary of the method: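 Epimastigotes were grown axenically at 28 °C in BHI-tryptose with 5% FBS and seeded from a 5–7 day culture at 1 × 10⁶ cells/mL. Drug from a DMSO stock was added (final DMSO ≤0.4%; the control contained 0.4% DMSO). Duplicates were run. A600 was read at day 5, and % inhibition was calculated relative to day-0 and control readings. IC50 = concentration that halves the absorbance ratio.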

[6] = Selectivity index, ratio of IC50 for human RBC to IC50 for Trypanosoma cruzi Sylvio X-10 amastigotes
Summary of the method: (§2)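 Hemolysis: washed human erythrocytes (2% w/v in PBS) incubated 24 h at 37 °C with compound at final 50, 100 and 200 μM. Ten replicates per concentration. Hemoglobin release read at 405 nm against water lysis as 100%; amphotericin B 1.5 μM was the positive control. SI = IC50 red cells / parasite IC50 (Sylvio X-10 amastigotes or Tulahuen 2 epimastigotes).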

Trypanosoma cruzi [7] = experiment: Antitrypanosomal activity against Trypanosoma cruzi Sylvio X-10 amastigotes infected in African green monkey Vero cells assessed as eradication of amastigotes after 72 hrs by Giemsa staining-based assay; conditions: Sylvio X-10, Vero
Salmonella typhimurium [8] = experiment: Mutagenic activity in Salmonella typhimurium TA98 at 6 to 500 ug/plate by Ames test in presence of mouse liver S9 fraction; format: toxicity, organism-based; conditions: salmonella enterica subsp. enterica serovar typhimurium; summary of the method: as §1
Salmonella typhimurium [9] = experiment: Mutagenic activity in Salmonella typhimurium TA98 at 6 to 500 ug/plate by Ames test; format: toxicity, organism-based; conditions: salmonella enterica subsp. enterica serovar typhimurium; summary of the method: as §1
Salmonella typhimurium [10] = experiment: Mutagenic activity in Salmonella typhimurium TA98 at 5 to 400 ug/plate by Ames test; format: toxicity, organism-based; conditions: salmonella enterica subsp. enterica serovar typhimurium; summary of the method: as §1
[11] = Selectivity index, ratio of IC50 for human RBC to IC50 for Trypanosoma cruzi Tulahuen 2 epimastigotes; summary of the method: as §2
Salmonella typhimurium [12] = experiment: Mutagenic activity in Salmonella typhimurium TA98 at 0.05 to 4 ug/plate by Ames test in presence of mouse liver S9 fraction; format: toxicity, organism-based; conditions: salmonella enterica subsp. enterica serovar typhimurium; summary of the method: as §1
Salmonella typhimurium [13] = experiment: Mutagenic activity in Salmonella typhimurium TA98 at 0.05 to 4 ug/plate by Ames test; format: toxicity, organism-based; conditions: salmonella enterica subsp. enterica serovar typhimurium; summary of the method: as §1
Salmonella typhimurium [14] = experiment: Mutagenic activity in Salmonella typhimurium TA98 at 0.02 to 2 ug/plate by Ames test in presence of mouse liver S9 fraction; format: toxicity, organism-based; conditions: salmonella enterica subsp. enterica serovar typhimurium
Summary of the method: (§3)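 Plate-incorporation Ames test on minimal glucose agar with 500 μL Aroclor-treated mouse liver S9 added. DMSO solutions were tested at five consecutive 3-fold dilutions from the highest non-toxic dose, in triplicate, with a DMSO negative control. Revertants were counted manually; a compound was scored mutagenic when revertants were at least twice the negative control for two or more consecutive doses.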

Salmonella typhimurium [15] = experiment: Mutagenic activity in Salmonella typhimurium TA98 at 0.02 to 2 ug/plate by Ames test; format: toxicity, organism-based; conditions: salmonella enterica subsp. enterica serovar typhimurium
Summary of the method: (§4)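 Direct plate incubation on minimal glucose agar (Vogel-Bonner E). Compound toxicity to the bacteria was checked first. DMSO solutions were tested at five consecutive 3-fold dilutions, starting from the highest non-toxic dose, in triplicate, without metabolic activation. DMSO served as negative control. Revertants were counted manually; mutagenic = revertants at least double the negative control at two or more consecutive doses.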

[16] = Stability of the compound in aqueous solution assessed as compound remaining at 1 mM at pH 6 after 1 hr by TLC analysis; format: physicochemical; conditions: aqueous solution, pH 6; read-out: Stability
Summary of the method: (§5)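 DMSO stocks diluted to final 1 mM in KCl·HCl pH 1.0, citrate pH 6.0, Tris·HCl pH 7.4 or borax·HCl pH 9.0 buffer. Incubated 1 h at 37 °C, then ethyl acetate extracts checked by TLC for decomposition products.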

Salmonella typhimurium [17] = experiment: Mutagenic activity in Salmonella typhimurium TA100 at 3.09 to 250 ug/plate by Ames test in presence of mouse liver S9 fraction; format: toxicity, organism-based; conditions: salmonella enterica subsp. enterica serovar typhimurium; summary of the method: as §3
[18] = Stability of the compound in aqueous solution assessed as compound remaining at 1 mM at pH 9 after 1 hr by TLC analysis; format: physicochemical; conditions: aqueous solution, pH 9; read-out: Stability; summary of the method: as §5
Salmonella typhimurium [19] = experiment: Mutagenic activity in Salmonella typhimurium TA1535 at […] ug/plate by Ames test; format: toxicity, organism-based; conditions: salmonella enterica subsp. enterica serovar typhimurium; summary of the method: as §4
Salmonella typhimurium [20] = experiment: Mutagenic activity in Salmonella typhimurium TA102 at […] ug/plate by Ames test in presence of mouse liver S9 fraction; format: toxicity, organism-based; conditions: salmonella enterica subsp. enterica serovar typhimurium; summary of the method: as §3
[21] = Stability of the compound in aqueous solution assessed as compound remaining at 1 mM at pH 7.4 after 1 hr by TLC analysis; format: physicochemical; conditions: aqueous solution, pH 7.4; read-out: Stability; summary of the method: as §5
[22] = Stability of the compound in aqueous solution assessed as compound remaining at 1 mM at pH 1 after 1 hr by TLC analysis; format: physicochemical; conditions: read-out: Stability; summary of the method: as §5
Salmonella typhimurium [23] = experiment: Mutagenic activity in Salmonella typhimurium TA102 at […] ug/plate by Ames test; format: toxicity, organism-based; conditions: salmonella enterica subsp. enterica serovar typhimurium; summary of the method: as §4
Salmonella typhimurium [24] = experiment: Mutagenic activity in Salmonella typhimurium TA1537 at 0.03 to 0.2 ug/plate by Ames test in presence of mouse liver S9 fraction; format: toxicity, organism-based; conditions: salmonella enterica subsp. enterica serovar typhimurium, in the assay text read “0.003 to 0.2 ug/plate” for “0.03 to 0.2 ug/plate”; summary of the method: as §3
Salmonella typhimurium [25] = experiment: Mutagenic activity in Salmonella typhimurium TA1535 at […] ug/plate by Ames test in presence of mouse liver S9 fraction; format: toxicity, organism-based; conditions: salmonella enterica subsp. enterica serovar typhimurium; summary of the method: as §3
Salmonella typhimurium [26] = experiment: Mutagenic activity in Salmonella typhimurium TA1537 at 0.03 to 0.2 ug/plate by Ames test; format: toxicity, organism-based; conditions: salmonella enterica subsp. enterica serovar typhimurium; summary of the method: as §4
Salmonella typhimurium [27] = experiment: Mutagenic activity in Salmonella typhimurium TA100 at 3.09 to 250 ug/plate by Ames test; format: toxicity, organism-based; conditions: salmonella enterica subsp. enterica serovar typhimurium; summary of the method: as §4

With `C=CCNC(=S)N/N=C/C=C/c1ccc([N+](=O)[O-])s1` the IC50 (Trypanosoma cruzi [1]) was 1.29 µM, the Activity (Salmonella typhimurium [2]) was “Toxic” and the selectivity ratio [3] was 60. The Activity (Salmonella typhimurium [4]) was “Toxic”, the IC50 (Trypanosoma cruzi [5]) was 1.2 µM and the Ratio IC50 [6] was 82.
With `C=CCNC(=S)N/N=C/C=C/C=C/c1cccs1` the IC90 (Trypanosoma cruzi [7]) was over 25 µM, the IC50 (Trypanosoma cruzi [1]) was over 25 µM and the Activity (Salmonella typhimurium [8]) was “Non-toxic”. The Activity (Salmonella typhimurium [9]) was “Non-toxic” and the IC50 (Trypanosoma cruzi [5]) was 0.6 µM.
For `C=CCN1C(=O)CS\C1=N/N=C/C=C/c1cccs1`, the Activity (Salmonella typhimurium [2]) was “Toxic”, the IC50 (Trypanosoma cruzi [5]) was 20 µM and the Activity (Salmonella typhimurium [10]) was “Toxic”.
For `S=C(N/N=C/c1cccs1)Nc1ccccc1`, the Ratio IC50 [11] was 21 and the IC50 (Trypanosoma cruzi [5]) was 4.7 µM.
For `C=CCNc1nnc(-c2ccc([N+](=O)[O-])s2)s1`, the IC90 (Trypanosoma cruzi [7]) was 15.9 µM, the Activity (Salmonella typhimurium [12]) was “Non-toxic” and the IC50 (Trypanosoma cruzi [1]) was 5 µM. The Activity (Salmonella typhimurium [13]) was “Non-toxic”, the selectivity ratio [3] was 50 and the IC50 (Trypanosoma cruzi [5]) was 12 µM.
For `C=CCN1C(=O)CS\C1=N/N=C/C=C/c1ccc([N+](=O)[O-])s1`, the Activity (Salmonella typhimurium [14]) was “Non-toxic”, the IC50 (Trypanosoma cruzi [1]) was 2.8 µM and the selectivity ratio [3] was 80. For the same compound, the Activity (Salmonella typhimurium [15]) was “Toxic”, the IC50 (Trypanosoma cruzi [5]) was 1.3 µM and the Ratio IC50 [6] was 28.
For `C=CCn1c(C)cs/c1=N/N=C/C=C/c1ccco1`, the IC90 (Trypanosoma cruzi [7]) was 51 µM, the remaining at 1 h, 1000 µM [16] was over 95% and the Activity (Salmonella typhimurium [17]) was “Non-toxic”. The remaining at 1 h, 1000 µM [18] was over 95%, the Activity (Salmonella typhimurium [19]) was “Non-toxic” and the Activity (Salmonella typhimurium [20]) was “Non-toxic”. The IC50 (Trypanosoma cruzi [1]) was 6.3 µM, the remaining at 1 h, 1000 µM [21] was over 95% and the Activity (Salmonella typhimurium [8]) was “Non-toxic”. For the same compound, the remaining at 1 h, 1000 µM [22] was 90%, the Activity (Salmonella typhimurium [23]) was “Non-toxic” and the Activity (Salmonella typhimurium [24]) was “Non-toxic”. The Activity (Salmonella typhimurium [9]) was “Non-toxic”, the Activity (Salmonella typhimurium [25]) was “Non-toxic” and the Activity (Salmonella typhimurium [26]) was “Non-toxic”. The IC50 (Trypanosoma cruzi [5]) was over 25 µM and the Activity (Salmonella typhimurium [27]) was “Non-toxic”.
